The source of these data is ChEMBL document CHEMBL4145466, “Design, synthesis, and biological evaluation of novel combretastatin A-4 thio derivatives as microtubule targeting agents” (Eur J Med Chem, 2018).

One test concerns HaCaT. The test is described as follows: Cytotoxicity against human HaCaT cells after 48 hrs by MTT assay. Format: cell-based. The method, boiled down:
(§1)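 Cells in DMEM with 10% FBS were plated at 2 × 10^4 per well and left overnight, then treated for 48 h at 0.6–20 µM (six concentrations) from 10 mM DMSO stocks. MTT was added for 2 h, and formazan was dissolved in DMSO and read at 570 nm. Viability was expressed as % of control, with IC50 taken from dose-response curves. Results are mean ± SD of three independent experiments.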
(In general: Formazan colour is commonly taken as a measure of viable cells.)

Another test concerns HeLa. Description: Cytotoxicity against human HeLa cells after 48 hrs by MTT assay. Format: functional, cell-based. In short, it runs like this:
as §1

The nature of test [1]: Cytotoxicity against human CCD39Lu cells after 48 hrs by MTT assay. Type of test: cell-based. The method, boiled down:
as §1

Test [2] in a line: Inhibition of porcine tubulin polymerization after 1 hr by spectrophotometric analysis. Further details: species or system Sus scrofa. In short, it runs like this:
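Polymerization was started by shifting from 4 °C to 37 °C, and absorbance was followed at 37 °C for 60 min. The vehicle served as control.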

Another test concerns A-431. Description: Cytotoxicity against human A431 cells after 48 hrs by MTT assay. Format: functional, cell-based. The conditions noted are these: A-431, 48 h. The method, boiled down:
as §1

For another test, the system named is SK-OV-3. The test is described as follows: Cytotoxicity against human SKOV3 cells after 48 hrs by MTT assay. Format: functional, cell-based. Particulars: SK-OV-3, 48 h. The method, boiled down: as §1
The subject of another test is MDA-MB-231. Description: Cytotoxicity against human MDA-MB-231 cells after 48 hrs by MTT assay. Type of test: functional, cell-based. Particulars: MDA-MB-231, 48 h. The method, boiled down: as §1
The next test relates to A549. The test is described as follows: Cytotoxicity against human A549 cells after 48 hrs by MTT assay. Type of test: functional, cell-based. Particulars: A549, 48 h.
The next test deals with MCF7. Description: Cytotoxicity against human MCF7 cells after 48 hrs by MTT assay. Type of test: functional, cell-based. Particulars: MCF7, 48 h. The method, boiled down: as §1

pIC50: −log10 of the molar value.

As for `COc1cc(-c2ocnc2-c2cc(Br)c(OC)c(OC)c2)ccc1SC`, the pIC50 with HaCaT was 6.59; in the test with HeLa, 6.36; in test [1], below 4.70; in [2], 5.81; in the test on A-431 it was 6.39; with SK-OV-3, 5.99. The pIC50 in the test on MDA-MB-231 was 6.12; in the test with A549 it was below 4.70; in the test with MCF7 it was 5.61.

In the case of `COc1ccc(-c2c(-c3cc(OC)c(SC)c(OC)c3)ncn2C)cc1O`, the pIC50 is 6.30 with HaCaT; 6.41 in the test on HeLa; below 4.70 in test [1]; 5.18 in test [2]; 6.37 with A-431; 5.76 in the test with SK-OV-3. In addition, the pIC50 was 6.41 in the test with MDA-MB-231, below 4.70 in the test on A549 and 5.79 in the test on MCF7.

Consider `COc1cc(/C(=C\c2ccccc2SC)C(=O)O)cc(OC)c1OC`, for which the negative logarithm of the IC50 (pIC50) was below 4.70 with HaCaT; below 4.70 in the test with HeLa; below 4.70 in [1]; below 5.00 in test [2]; below 4.70 in the test with A-431; below 4.70 with SK-OV-3. The results for the negative logarithm of the IC50 (pIC50) with MDA-MB-231, in the test with A549 and in the test on MCF7 were below 4.70, below 4.70 and 5.74, respectively.

As to `COc1cc(-c2ncoc2-c2ccccc2SC)cc(OC)c1OC`, the pIC50 in the test with HaCaT is below 4.70; with HeLa, 5.13; in test [1], below 4.70; in test [2] it was 6.07; with A-431 it was below 4.70; with SK-OV-3, below 4.70. In addition, the negative-log IC50 (pIC50) with MDA-MB-231 is below 4.70; in the test on A549, below 4.70; with MCF7 it was 5.84.

`COc1cc(/C(=C\c2cccc(OC)c2SC)C(=O)O)cc(OC)c1OC`: the pIC50 was below 4.70 in the test with HaCaT; below 4.70 in the test on HeLa; below 4.70 in [1]; below 5.00 in [2]; below 4.70 in the test with A-431; below 4.70 in the test with SK-OV-3. Further, the negative logarithm of the IC50 (pIC50) in the test on MDA-MB-231 is below 4.70; with A549, below 4.70; in the test with MCF7, 6.02.

The pIC50 is the IC50 on a negative log10 scale, so that one unit is a factor of ten.
